Source: ChEMBL document CHEMBL3244282, “Synthesis and evaluation of bis-dipeptide and bis-tripeptide analogues of actinomycin D” (1978)
The source made the active and inactive calls. No cut-off for these calls is given here. Starred links: 1 amine or outer side, 2 acyl side, 3 side chain; linkers in the order of their positions; H or OH if unused. Positions of bridges follow the written chain, without caps; N, C: chain ends. Non-standard residues stand in square brackets, D forms with d. Residues, ends and D or L forms follow the SMILES beside them. Chains are numbered I, II in the order given. Actinocin(1to9) = Cc1c2oc3c(C)ccc(C(=O)[*:2])c3nc-2c(C(=O)[*:1])c(N)c1=O; NMeV = CN[C@H](C(=O)O)C(C)C; Sar = CNCC(=O)O

Experiments:
P388 = assay: Antitumor activity against mouse P388 cells allografted in CD2F1 mouse assessed as increase in life span at 25 mg/kg administered daily for 9 days; type: functional
Method in brief: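 P-388 leukaemia in CD2F1 mice, screened by the NCI Drug Research and Development Program. Dosing was by daily injection for 9 days, up to 25 mg/kg per injection. The read-out was increased life span (ILS), with ILS >25% taken as the minimum for activity.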

Calf thymus DNA [1] = assay: Binding affinity to calf thymus DNA assessed as hypochromic shift after 30 mins by spectral analysis; type: nucleic-acid assay; conditions: Bos taurus
Calf thymus DNA [2] = assay: Binding affinity to calf thymus DNA assessed as bathochromic shift after 30 mins by spectral analysis; type: nucleic-acid assay; conditions: Bos taurus
Calf thymus DNA [3] = assay: Binding affinity to calf thymus DNA assessed as isosbestic point after 30 mins by spectral analysis; type: nucleic-acid assay; conditions: Bos taurus
Bacillus spizizenii [4] = assay: Antibacterial activity against Bacillus subtilis ATCC 6633 at 5 ug/ml by cup-plate diffusion assay; type: functional; conditions: read-out: IZ
Method in brief: (§1)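 Cup-plate agar diffusion with 6-mm stainless steel cylinders on nutrient agar seeded with B. subtilis ATCC 6633, incubated at 37 °C. Activity is read as the zone of inhibition, compared with actinomycin D standards. On repeat assays, test concentrations were adjusted to give zones of roughly the same size as the standards.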

Bacillus spizizenii [5] = assay: Antibacterial activity against Bacillus subtilis ATCC 6633 at 2.50 ug/ml by cup-plate diffusion assay; type: functional; conditions: read-out: IZ; method in brief: as §1
Bacillus spizizenii [6] = assay: Antibacterial activity against Bacillus subtilis ATCC 6633 at 1.25 ug/ml by cup-plate diffusion assay; type: functional; conditions: read-out: IZ; method in brief: as §1
Bacillus spizizenii [7] = assay: Antibacterial activity against Bacillus subtilis ATCC 6633 at 3.85 ug/ml by cup-plate diffusion assay; type: functional; conditions: read-out: IZ; method in brief: as §1
Bacillus spizizenii [8] = assay: Antibacterial activity against Bacillus subtilis ATCC 6633 at 2.35 ug/ml by cup-plate diffusion assay; type: functional; conditions: read-out: IZ; method in brief: as §1
Bacillus spizizenii [9] = assay: Antibacterial activity against Bacillus subtilis ATCC 6633 at 0.65 ug/ml by cup-plate diffusion assay; type: functional; conditions: read-out: IZ; method in brief: as §1
Calf thymus DNA [10] = assay: Binding affinity to calf thymus DNA assessed as reduction in absorbance after 30 mins by spectral analysis; type: nucleic-acid assay; design: scale not given: the % may be the effect or the level left; conditions: Bos taurus
Calf thymus DNA [11] = assay: Binding affinity to calf thymus DNA at DNA/drug ratio of 25:1 after 30 mins by ultracentrifugation method; type: nucleic-acid assay; conditions: Bos taurus
Method in brief: (§2)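 Drug at about 5×10^-6 M with calf thymus DNA at 0, 1.94, 2.27, 3.35 and 9.45×10^-5 M in pH 7.00 1 M NaCl–0.008 M Tris buffer, equilibrated 30 min, then spun at 150 000g for 6 h at 25 °C. Free drug was measured in the supernatant. Bound drug was measured by dissolving the pellet in 50% DMF and reading A443 against drug in 50% DMF. Repeated at varied drug/DNA ratios.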

Calf thymus DNA [12] = assay: Binding affinity to calf thymus DNA at DNA/drug ratio of 12:1 after 30 mins by ultracentrifugation method; type: nucleic-acid assay; conditions: Bos taurus; method in brief: as §2
Calf thymus DNA [13] = assay: Binding affinity to calf thymus DNA after 30 mins by ultracentrifugation method; type: nucleic-acid assay; conditions: Bos taurus; method in brief: as §2
Bacillus spizizenii [14] = assay: Antibacterial activity against Bacillus subtilis ATCC 6633 at 40 ug/ml by cup-plate diffusion assay; type: functional; conditions: read-out: IZ; method in brief: as §1
Bacillus spizizenii [15] = assay: Antibacterial activity against Bacillus subtilis ATCC 6633 at 40 ug/ml by cup-plate diffusion assay relative to actinomycin D; type: functional; method in brief: as §1

COC(=O)[C@@H]1CC(=O)CN1C(=O)[C@H](NC(=O)[C@@H](NC(=O)c1c2nc3c(C(=O)N[C@H](C(=O)N[C@@H](C(=O)N4CC(=O)C[C@H]4C(=O)OC)C(C)C)[C@@H](C)O)ccc(C)c3oc-2c(C)c(=O)c1N)[C@@H](C)O)C(C)C
Activity (P388): <=25%
Activity (Calf thymus DNA [1]): inactive
Activity (Calf thymus DNA [2]): inactive
Activity (Calf thymus DNA [3]): inactive

Cc1c2oc3c(C)ccc(C(=O)N[C@@H]4C(=O)N[C@H](C(C)C)C(=O)N5CCC[C@H]5C(=O)N(C)CC(=O)N(C)[C@@H](C(C)C)C(=O)O[C@@H]4C)c3nc-2c(C(=O)N[C@@H]2C(=O)N[C@H](C(C)C)C(=O)N3CCC[C@H]3C(=O)N(C)CC(=O)N(C)[C@@H](C(C)C)C(=O)O[C@@H]2C)c(N)c1=O [DACTINOMYCIN] (I: T[dV]P[Sar][NMeV] / II: T[dV]P[Sar][NMeV]; ester I:1-I:C, II:1-II:C; linker I:N-II:N via Actinocin(1to9))
zone of inhibition at 5 µg/mL (Bacillus spizizenii [4]): 18.2 mm
zone of inhibition at 2.5 µg/mL (Bacillus spizizenii [5]): 14.5 mm
zone of inhibition at 1.25 µg/mL (Bacillus spizizenii [6]): 11.1 mm
zone of inhibition at 3.85 µg/mL (Bacillus spizizenii [7]): 16.6 mm
zone of inhibition at 2.35 µg/mL (Bacillus spizizenii [8]): 14.3 mm
zone of inhibition at 0.65 µg/mL (Bacillus spizizenii [9]): 8.5 mm
Activity (P388): <=25%
Activity (Calf thymus DNA [1]): Active
Activity (Calf thymus DNA [2]): Active
Activity (Calf thymus DNA [10]): 30%
Activity (Calf thymus DNA [3]): Active
Activity (Calf thymus DNA [11]): 85%
Activity (Calf thymus DNA [12]): 70%
Ka (Calf thymus DNA [13]): 1.56 ×10⁶ /M

COC(=O)[C@@H]1CCCN1C(=O)[C@H](NC(=O)[C@@H](NC(=O)c1c2nc3c(C(=O)N[C@H](C(=O)N[C@@H](C(=O)N4CCC[C@H]4C(=O)OC)C(C)C)[C@@H](C)O)ccc(C)c3oc-2c(C)c(=O)c1N)[C@@H](C)O)C(C)C
Activity (P388): <=25%
Activity (Calf thymus DNA [1]): inactive
Activity (Calf thymus DNA [2]): inactive
Activity (Calf thymus DNA [3]): inactive

COC(=O)[C@H](NC(=O)[C@@H](NC(=O)c1c2nc3c(C(=O)N[C@H](C(=O)N[C@@H](C(=O)OC)C(C)C)[C@@H](C)O)ccc(C)c3oc-2c(C)c(=O)c1N)[C@@H](C)O)C(C)C
zone of inhibition at 40 µg/mL (Bacillus spizizenii [14]): 16.6 mm
Ratio (Bacillus spizizenii [15]): 9.6
Activity (P388): <=25%
Activity (Calf thymus DNA [1]): inactive
Activity (Calf thymus DNA [2]): inactive
Activity (Calf thymus DNA [10]): 10%
Activity (Calf thymus DNA [3]): inactive
Activity (Calf thymus DNA [11]): 30%

CNC(=O)[C@H](NC(=O)[C@@H](NC(=O)c1c2nc3c(C(=O)N[C@H](C(=O)N[C@@H](C(=O)NC)C(C)C)[C@@H](C)O)ccc(C)c3oc-2c(C)c(=O)c1N)[C@@H](C)O)C(C)C
zone of inhibition at 40 µg/mL (Bacillus spizizenii [14]): 8.5 mm
Ratio (Bacillus spizizenii [15]): 1.1
Activity (P388): <=25%
Activity (Calf thymus DNA [1]): inactive
Activity (Calf thymus DNA [2]): inactive
Activity (Calf thymus DNA [3]): inactive
Activity (Calf thymus DNA [12]): 17%

Cc1c2oc3c(C)ccc(C(=O)N[C@H](C(=O)N[C@@H](C(=O)NCCO)C(C)C)[C@@H](C)O)c3nc-2c(C(=O)N[C@H](C(=O)N[C@@H](C(=O)NCCO)C(C)C)[C@@H](C)O)c(N)c1=O
Activity (P388): <=25%
Activity (Calf thymus DNA [1]): inactive
Activity (Calf thymus DNA [2]): inactive
Activity (Calf thymus DNA [3]): inactive

COC(=O)[C@H](NC(=O)[C@@H](NC(=O)c1c2nc3c(C(=O)N[C@H](C(=O)N[C@@H](C(=O)OC)C(C)C)[C@@H](C)OC(C)=O)ccc(C)c3oc-2c(C)c(=O)c1N)[C@@H](C)OC(C)=O)C(C)C
Activity (P388): <=25%
Activity (Calf thymus DNA [1]): inactive
Activity (Calf thymus DNA [2]): inactive
Activity (Calf thymus DNA [3]): inactive

Cc1c2oc3c(C)ccc(C(=O)N[C@H](C(=O)N[C@@H](C(=O)O)C(C)C)[C@@H](C)O)c3nc-2c(C(=O)N[C@H](C(=O)N[C@@H](C(=O)O)C(C)C)[C@@H](C)O)c(N)c1=O
zone of inhibition at 40 µg/mL (Bacillus spizizenii [14]): 14.3 mm
Ratio (Bacillus spizizenii [15]): 5.3
Activity (P388): <=25%
Activity (Calf thymus DNA [1]): inactive
Activity (Calf thymus DNA [2]): inactive
Activity (Calf thymus DNA [3]): inactive

Cc1c2oc3c(C)ccc(C(=O)N[C@H](C(=O)N[C@@H](C(=O)NN)C(C)C)[C@@H](C)O)c3nc-2c(C(=O)N[C@H](C(=O)N[C@@H](C(=O)NN)C(C)C)[C@@H](C)O)c(N)c1=O
Activity (P388): <=25%
Activity (Calf thymus DNA [1]): inactive
Activity (Calf thymus DNA [2]): inactive
Activity (Calf thymus DNA [3]): inactive
